Active and inactive are the calls of the source.
Key:
[1] = biological target: T1, Sodium-dependent dopamine transporter (Homo sapiens, UniProt Q01959); test: Enhancing of [125I]RTI-55 binding to recombinant human DAT expressed in HEK293 cell membranes preincubated for 10 mins followed by radioligand addition measured after 90 mins by micro beta scintillation counting analysis; settings: hek293
In short: (§1)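 Membranes of HEK-293 cells stably expressing hDAT, hNET or hSERT. […] Compound preincubated 10 min at room temperature, then [125I]23 (40-80 pM final) or [3H]26 (1-3 nM for DAT and NET, 10-13 nM for SERT) added. Incubated 90 min at room temperature in the dark, then filtered. EC50 or Ki; mean ± SEM.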

[2] = biological target: T1, Sodium-dependent dopamine transporter; test: Enhancing of [3H]mazindol binding to recombinant human DAT expressed in HEK293 cell membranes preincubated for 10 mins followed by radioligand addition measured after 90 mins by micro beta scintillation counting analysis; settings: hek293; in short: as §1
[3] = biological target: T2, Sodium-dependent noradrenaline transporter (Homo sapiens, UniProt P23975); test: Enhancing of [125I]RTI-55 binding to recombinant human NET expressed in HEK293 cell membranes preincubated for 10 mins followed by radioligand addition measured after 90 mins by micro beta scintillation counting analysis; settings: hek293
T2 sequence (P23975 whole entry): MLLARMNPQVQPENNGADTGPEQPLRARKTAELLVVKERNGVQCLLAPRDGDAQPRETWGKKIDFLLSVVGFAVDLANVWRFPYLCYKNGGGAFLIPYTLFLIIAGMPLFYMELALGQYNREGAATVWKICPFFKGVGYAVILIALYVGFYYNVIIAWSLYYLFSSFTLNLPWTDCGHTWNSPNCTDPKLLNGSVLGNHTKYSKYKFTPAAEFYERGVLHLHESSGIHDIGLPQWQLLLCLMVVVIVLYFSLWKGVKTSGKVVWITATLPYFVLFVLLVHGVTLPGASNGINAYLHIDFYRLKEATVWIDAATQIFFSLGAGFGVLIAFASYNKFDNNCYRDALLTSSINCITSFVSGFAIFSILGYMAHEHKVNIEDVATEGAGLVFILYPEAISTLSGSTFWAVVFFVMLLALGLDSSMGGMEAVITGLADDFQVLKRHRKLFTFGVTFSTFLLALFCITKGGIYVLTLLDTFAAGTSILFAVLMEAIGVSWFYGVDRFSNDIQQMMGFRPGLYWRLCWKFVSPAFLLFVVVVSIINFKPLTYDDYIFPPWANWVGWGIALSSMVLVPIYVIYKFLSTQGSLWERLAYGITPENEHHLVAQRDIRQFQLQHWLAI

[4] = biological target: T2, Sodium-dependent noradrenaline transporter; test: Enhancing of [3H]mazindol binding to recombinant human NET expressed in HEK293 cell membranes preincubated for 10 mins followed by radioligand addition measured after 90 mins by micro beta scintillation counting analysis
[5] = biological target: T2, Sodium-dependent noradrenaline transporter; test: Inhibition of recombinant human NET expressed in HEK293 […] assessed as reduction in [3H]-norepinephrine uptake incubated for 22 mins by micro beta scintillation counting analysis
[6] = biological target: Sodium-dependent serotonin transporter (Homo sapiens, UniProt P31645); test: Enhancing of [125I]RTI-55 binding to recombinant human SERT expressed in HEK293 cell membranes preincubated for 10 mins followed by radioligand addition measured after 90 mins by micro beta scintillation counting analysis; settings: hek293
Sequence of Sodium-dependent serotonin transporter (P31645 whole entry): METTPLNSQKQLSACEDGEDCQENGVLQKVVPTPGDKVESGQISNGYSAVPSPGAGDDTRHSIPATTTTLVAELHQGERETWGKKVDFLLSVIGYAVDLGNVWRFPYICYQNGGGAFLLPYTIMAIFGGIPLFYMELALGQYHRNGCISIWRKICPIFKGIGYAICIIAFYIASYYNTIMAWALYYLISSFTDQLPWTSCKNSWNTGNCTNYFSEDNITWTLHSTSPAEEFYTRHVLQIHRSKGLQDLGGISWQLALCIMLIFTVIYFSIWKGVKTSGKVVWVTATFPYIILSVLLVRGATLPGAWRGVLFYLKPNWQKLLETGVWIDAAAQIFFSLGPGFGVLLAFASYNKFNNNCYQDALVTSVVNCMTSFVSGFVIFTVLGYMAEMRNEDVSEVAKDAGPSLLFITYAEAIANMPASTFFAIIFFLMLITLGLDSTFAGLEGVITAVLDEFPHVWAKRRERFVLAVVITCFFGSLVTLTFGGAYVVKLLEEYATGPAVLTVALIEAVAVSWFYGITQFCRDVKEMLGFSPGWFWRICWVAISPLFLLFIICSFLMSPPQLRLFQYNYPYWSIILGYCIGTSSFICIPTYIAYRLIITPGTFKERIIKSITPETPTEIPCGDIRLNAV

[7] = biological target: T2, Sodium-dependent noradrenaline transporter; test: Inhibition of [125I]RTI-55 binding to recombinant human NET expressed in HEK293 cell membranes preincubated for 10 mins followed by radioligand addition measured after 90 mins by micro beta scintillation counting analysis
[8] = biological target: T2, Sodium-dependent noradrenaline transporter; test: Inhibition of [3H]mazindol binding to recombinant human NET expressed in HEK293 cell membranes preincubated for 10 mins followed by radioligand addition measured after 90 mins by micro beta scintillation counting analysis
[9] = biological target: T1, Sodium-dependent dopamine transporter; test: Inhibition of [3H]mazindol binding to recombinant human DAT expressed in HEK293 cell membranes preincubated for 10 mins followed by radioligand addition measured after 90 mins by micro beta scintillation counting analysis
[10] = biological target: T3, Sodium-dependent dopamine transporter (Mus musculus, UniProt Q61327); test: Inhibition of mouse DAT expressed in HEK293 cells assessed as reduction in [3H]-DA uptake; format: cell-based
T3 sequence (Q61327 whole entry): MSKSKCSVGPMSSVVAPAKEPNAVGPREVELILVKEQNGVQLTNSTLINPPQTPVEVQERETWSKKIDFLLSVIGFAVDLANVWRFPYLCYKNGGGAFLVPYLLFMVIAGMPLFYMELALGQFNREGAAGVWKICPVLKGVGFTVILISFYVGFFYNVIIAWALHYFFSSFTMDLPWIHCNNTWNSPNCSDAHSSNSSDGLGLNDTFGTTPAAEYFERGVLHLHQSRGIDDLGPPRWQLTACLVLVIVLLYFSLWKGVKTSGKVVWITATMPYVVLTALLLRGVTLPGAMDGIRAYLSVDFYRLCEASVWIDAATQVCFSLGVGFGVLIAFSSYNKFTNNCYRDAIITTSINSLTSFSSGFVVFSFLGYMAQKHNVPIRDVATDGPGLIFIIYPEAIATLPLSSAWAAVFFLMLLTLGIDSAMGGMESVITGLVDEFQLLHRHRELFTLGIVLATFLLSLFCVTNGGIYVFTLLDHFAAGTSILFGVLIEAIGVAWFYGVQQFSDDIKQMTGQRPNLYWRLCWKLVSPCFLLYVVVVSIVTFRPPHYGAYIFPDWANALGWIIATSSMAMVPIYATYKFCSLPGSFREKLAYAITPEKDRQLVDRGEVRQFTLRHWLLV

[11] = biological target: T3, Sodium-dependent dopamine transporter; test: Inhibition of [125I]RTI-55 binding to mouse DAT expressed in HEK293 cells preincubated for 10 mins followed by radioligand addition measured after 90 mins by micro beta scintillation counting analysis; format: cell-based
[12] = biological target: T1, Sodium-dependent dopamine transporter; test: Enhancing of [3H]WIN35,428 binding to recombinant human DAT expressed in HEK293 cell membranes at 10 uM pre-incubated for 10 mins before radioligand addition and measured 90 mins after radioligand addition by micro beta scintillation counting analysis relative to control
[13] = biological target: T1, Sodium-dependent dopamine transporter; test: Inhibition of [3H]WIN35,428 binding to recombinant human DAT expressed in HEK293 cell membranes at 10 uM pre-incubated for 10 mins before radioligand addition and measured 90 mins after radioligand addition by micro beta scintillation counting analysis relative to control
Adenosine receptor A3 [14] = biological target: T4, Adenosine receptor A3 (Homo sapiens, UniProt P0DMS8); test: Displacement of [125I]N6-(4-amino-3-iodobenzyl)adenosine-5'-N-methyluronamide from human A3AR expressed in HEK293T cells pre-incubated for 10 mins before radioligand addition and measured 90 mins after radioligand addition by micro beta scintillation counting analysis relative to control; format: cell-based, HEK-293T
T4 sequence (P0DMS8 whole entry): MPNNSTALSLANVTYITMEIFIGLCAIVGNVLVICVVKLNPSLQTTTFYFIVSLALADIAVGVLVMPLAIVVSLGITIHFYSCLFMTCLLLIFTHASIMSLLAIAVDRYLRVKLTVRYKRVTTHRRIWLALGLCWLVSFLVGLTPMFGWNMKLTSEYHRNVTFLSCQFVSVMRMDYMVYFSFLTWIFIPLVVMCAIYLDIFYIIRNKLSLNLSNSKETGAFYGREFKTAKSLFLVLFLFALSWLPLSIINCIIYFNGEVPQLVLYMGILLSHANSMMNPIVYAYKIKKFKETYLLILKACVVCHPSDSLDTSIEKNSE

Adenosine receptor A3 [15] = biological target: T5, Adenosine receptor A3 (Mus musculus, UniProt Q61618); test: Displacement of [125I]N6-(4-amino-3-iodobenzyl)adenosine-5'-N-methyluronamide from mouse A3AR expressed in HEK293T cells pre-incubated for 10 mins before radioligand addition and measured 90 mins after radioligand addition by micro beta scintillation counting analysis relative to control; format: cell-based
T5 sequence (Q61618 whole entry): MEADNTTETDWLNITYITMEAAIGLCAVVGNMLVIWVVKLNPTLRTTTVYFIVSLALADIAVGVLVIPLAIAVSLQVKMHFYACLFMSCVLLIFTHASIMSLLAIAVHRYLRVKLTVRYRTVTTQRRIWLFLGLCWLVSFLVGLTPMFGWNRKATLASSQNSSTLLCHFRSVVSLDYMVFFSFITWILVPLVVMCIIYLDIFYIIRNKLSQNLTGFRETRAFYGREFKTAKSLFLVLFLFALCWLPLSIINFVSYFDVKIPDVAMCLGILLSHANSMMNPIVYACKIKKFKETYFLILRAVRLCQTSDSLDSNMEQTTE

[16] = biological target: T2, Sodium-dependent noradrenaline transporter; test: Inhibition of [3H]nisoxetine binding to recombinant human NET expressed in HEK293 cell membranes preincubated for 10 mins followed by radioligand addition measured after 90 mins by micro beta scintillation counting analysis
Mus musculus = test: Antiallodynic activity in mouse chronic constriction injury model of neuropathic pain assessed as time duration of action for increasing in paw withdrawal threshold at 3 umol/kg, po administered on day 7 post injury; format: functional
[17] = biological target: Alpha-2A adrenergic receptor (Homo sapiens, UniProt P08913); test: Displacement of [3H]Rauwolscine from human adrenergic alpha2A receptor
Sequence of Alpha-2A adrenergic receptor (P08913 whole entry): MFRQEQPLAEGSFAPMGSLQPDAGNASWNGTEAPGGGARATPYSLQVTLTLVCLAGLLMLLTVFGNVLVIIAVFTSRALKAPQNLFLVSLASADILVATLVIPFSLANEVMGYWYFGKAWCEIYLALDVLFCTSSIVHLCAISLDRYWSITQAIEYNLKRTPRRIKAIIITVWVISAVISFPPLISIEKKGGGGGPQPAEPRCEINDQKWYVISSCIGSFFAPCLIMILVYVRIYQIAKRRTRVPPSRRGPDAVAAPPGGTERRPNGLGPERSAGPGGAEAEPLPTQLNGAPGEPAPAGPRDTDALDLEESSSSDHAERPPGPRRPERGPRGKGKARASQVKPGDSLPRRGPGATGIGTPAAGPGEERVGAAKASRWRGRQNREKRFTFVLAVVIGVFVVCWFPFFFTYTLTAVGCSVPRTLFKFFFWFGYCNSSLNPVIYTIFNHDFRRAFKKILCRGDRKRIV

[18] = biological target: Alpha-2B adrenergic receptor (Homo sapiens, UniProt P18089); test: Displacement of [3H]Rauwolscine from human adrenergic alpha2B receptor
Sequence of Alpha-2B adrenergic receptor (P18089 whole entry): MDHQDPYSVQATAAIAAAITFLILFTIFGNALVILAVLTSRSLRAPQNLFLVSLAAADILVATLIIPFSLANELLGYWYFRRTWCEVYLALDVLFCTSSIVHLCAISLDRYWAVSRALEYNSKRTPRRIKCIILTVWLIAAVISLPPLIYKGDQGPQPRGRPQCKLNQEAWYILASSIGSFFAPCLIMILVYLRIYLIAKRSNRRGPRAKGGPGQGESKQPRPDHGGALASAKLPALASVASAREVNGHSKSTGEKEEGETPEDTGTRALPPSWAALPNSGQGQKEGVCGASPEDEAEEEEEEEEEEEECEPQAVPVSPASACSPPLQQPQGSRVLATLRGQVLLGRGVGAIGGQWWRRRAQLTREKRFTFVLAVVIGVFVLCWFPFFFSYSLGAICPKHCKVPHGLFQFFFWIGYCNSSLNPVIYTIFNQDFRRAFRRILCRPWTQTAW

[19] = biological target: T6, Alpha-1A adrenergic receptor (Homo sapiens, UniProt P35348); test: Displacement of [3H]Prazosin from human adrenergic alpha1A receptor
T6 sequence (P35348 whole entry): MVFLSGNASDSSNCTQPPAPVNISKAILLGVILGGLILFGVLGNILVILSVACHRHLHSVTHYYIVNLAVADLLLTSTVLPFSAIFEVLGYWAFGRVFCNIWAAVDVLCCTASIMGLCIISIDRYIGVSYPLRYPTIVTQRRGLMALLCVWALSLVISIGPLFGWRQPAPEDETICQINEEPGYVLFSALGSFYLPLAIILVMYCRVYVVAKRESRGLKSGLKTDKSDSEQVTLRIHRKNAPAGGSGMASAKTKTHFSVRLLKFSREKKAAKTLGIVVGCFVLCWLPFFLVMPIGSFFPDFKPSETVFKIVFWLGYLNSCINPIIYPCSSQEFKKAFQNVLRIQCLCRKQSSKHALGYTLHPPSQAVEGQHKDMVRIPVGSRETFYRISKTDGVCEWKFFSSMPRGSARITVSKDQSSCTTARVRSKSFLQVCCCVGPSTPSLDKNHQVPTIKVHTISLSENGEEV

[20] = biological target: T7, Alpha-1B adrenergic receptor (Homo sapiens, UniProt P35368); test: Displacement of [3H]Prazosin from human adrenergic alpha1B receptor
T7 sequence (P35368 whole entry): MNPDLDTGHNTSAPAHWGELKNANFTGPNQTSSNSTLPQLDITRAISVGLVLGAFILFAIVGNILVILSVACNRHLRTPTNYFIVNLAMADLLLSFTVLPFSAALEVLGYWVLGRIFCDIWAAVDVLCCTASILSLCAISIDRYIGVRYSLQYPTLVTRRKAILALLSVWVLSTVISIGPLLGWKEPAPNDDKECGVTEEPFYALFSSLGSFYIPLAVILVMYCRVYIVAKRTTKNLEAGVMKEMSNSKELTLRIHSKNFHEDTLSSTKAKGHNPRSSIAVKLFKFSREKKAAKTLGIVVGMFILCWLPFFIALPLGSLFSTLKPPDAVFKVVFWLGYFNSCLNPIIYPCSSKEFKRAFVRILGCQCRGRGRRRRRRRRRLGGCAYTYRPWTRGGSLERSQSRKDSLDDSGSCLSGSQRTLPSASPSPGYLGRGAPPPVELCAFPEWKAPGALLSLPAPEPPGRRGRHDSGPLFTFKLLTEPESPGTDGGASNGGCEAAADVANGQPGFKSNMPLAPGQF

[21] = biological target: T8, Alpha-1D adrenergic receptor (Homo sapiens, UniProt P25100); test: Displacement of [3H]Prazosin from human adrenergic alpha1D receptor
T8 sequence (P25100 whole entry): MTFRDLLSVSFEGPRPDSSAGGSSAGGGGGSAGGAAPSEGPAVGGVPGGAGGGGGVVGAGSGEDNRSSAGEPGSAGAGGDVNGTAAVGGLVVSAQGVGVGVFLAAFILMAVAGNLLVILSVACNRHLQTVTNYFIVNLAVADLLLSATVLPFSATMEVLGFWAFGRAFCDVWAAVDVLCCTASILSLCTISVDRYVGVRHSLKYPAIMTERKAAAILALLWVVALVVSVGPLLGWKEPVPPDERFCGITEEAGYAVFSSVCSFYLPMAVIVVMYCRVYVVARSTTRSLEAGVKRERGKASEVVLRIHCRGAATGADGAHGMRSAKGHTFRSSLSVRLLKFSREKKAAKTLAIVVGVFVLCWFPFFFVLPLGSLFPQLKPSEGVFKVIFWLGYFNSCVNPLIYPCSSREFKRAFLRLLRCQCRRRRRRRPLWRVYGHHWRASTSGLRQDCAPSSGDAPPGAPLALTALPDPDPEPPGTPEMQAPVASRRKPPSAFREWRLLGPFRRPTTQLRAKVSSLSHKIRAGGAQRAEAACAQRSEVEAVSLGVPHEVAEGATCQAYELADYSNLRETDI

[22] = biological target: T9, Alpha-2C adrenergic receptor (Homo sapiens, UniProt P18825); test: Displacement of [3H]Rauwolscine from human adrenergic alpha2C receptor
T9 sequence (P18825 whole entry): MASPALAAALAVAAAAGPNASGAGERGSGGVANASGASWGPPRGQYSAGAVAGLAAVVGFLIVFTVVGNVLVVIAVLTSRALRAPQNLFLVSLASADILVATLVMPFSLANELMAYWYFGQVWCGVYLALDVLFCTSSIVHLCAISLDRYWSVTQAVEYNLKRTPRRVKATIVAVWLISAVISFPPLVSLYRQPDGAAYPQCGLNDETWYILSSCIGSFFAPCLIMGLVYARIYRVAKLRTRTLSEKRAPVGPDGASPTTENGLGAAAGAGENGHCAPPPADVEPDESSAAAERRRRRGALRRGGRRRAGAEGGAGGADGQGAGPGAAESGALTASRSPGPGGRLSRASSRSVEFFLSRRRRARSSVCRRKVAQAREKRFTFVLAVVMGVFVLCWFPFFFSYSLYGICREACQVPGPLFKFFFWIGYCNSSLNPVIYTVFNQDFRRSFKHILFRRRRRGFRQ

[23] = biological target: T1, Sodium-dependent dopamine transporter; test: Enhancing of [3H]WIN35,428 binding to recombinant human DAT expressed in HEK293 cell membranes pre-incubated for 10 mins before radioligand addition and measured 90 mins after radioligand addition by micro beta scintillation counting analysis relative to control
[24] = biological target: T10, Adenosine receptor A3 (Mus musculus) (UniProt Q61618); test: Displacement of [125I]N6-(4-amino-3-iodobenzyl)adenosine-5'-N-methyluronamide from mouse A3AR expressed in HEK293T cells at 10 uM pre-incubated for 10 mins before radioligand addition and measured 90 mins after radioligand addition by micro beta scintillation counting analysis relative to control; format: cell-based
T10 sequence (whole entry): T5 sequence (Q61618 whole entry)

[25] = biological target: Sigma intracellular receptor 2 (Rattus norvegicus, UniProt Q5U3Y7); test: Displacement of [3H]DTG from rat sigma 2 receptor
Sequence of Sigma intracellular receptor 2 (Q5U3Y7 whole entry): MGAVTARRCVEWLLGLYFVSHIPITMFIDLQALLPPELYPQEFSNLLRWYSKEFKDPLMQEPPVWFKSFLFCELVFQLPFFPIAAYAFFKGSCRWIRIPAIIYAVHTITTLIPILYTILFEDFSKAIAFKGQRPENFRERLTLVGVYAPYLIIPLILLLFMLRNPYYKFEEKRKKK

T1 sequence (Q01959 whole entry): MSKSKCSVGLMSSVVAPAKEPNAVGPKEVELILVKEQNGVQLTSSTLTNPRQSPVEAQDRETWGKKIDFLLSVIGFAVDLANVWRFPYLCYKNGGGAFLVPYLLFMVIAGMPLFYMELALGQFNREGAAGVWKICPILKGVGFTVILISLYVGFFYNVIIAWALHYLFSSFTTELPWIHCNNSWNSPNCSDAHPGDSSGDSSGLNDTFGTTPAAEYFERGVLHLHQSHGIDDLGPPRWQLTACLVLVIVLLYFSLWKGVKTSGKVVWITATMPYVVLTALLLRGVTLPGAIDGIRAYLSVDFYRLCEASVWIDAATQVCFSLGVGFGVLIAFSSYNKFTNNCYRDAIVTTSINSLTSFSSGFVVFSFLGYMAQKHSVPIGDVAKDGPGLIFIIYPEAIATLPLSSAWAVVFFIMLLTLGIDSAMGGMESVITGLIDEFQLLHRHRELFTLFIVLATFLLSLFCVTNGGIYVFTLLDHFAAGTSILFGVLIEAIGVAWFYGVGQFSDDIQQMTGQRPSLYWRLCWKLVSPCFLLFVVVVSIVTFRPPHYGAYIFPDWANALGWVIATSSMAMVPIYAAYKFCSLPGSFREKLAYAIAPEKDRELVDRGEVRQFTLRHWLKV

SMILES	EC50 [1]	EC50 [2]	EC50 [4]	EC50 [6]	Activity [12]	inhibition [13]	Ki (Adenosine receptor A3 [14])	Time (Mus musculus)	Ki [17]	Ki [19]	Ki [20]	Ki [21]	Ki [22]	further results
OC1(c2ccc(Cl)cc2)c2ccccc2C2=NCCN21 (racemic) [MAZINDOL]	Not Active	Not Active	Not Active	Not Active	–	–	–	–	–	–	–	–	–	EC50 [3]: Not Active; IC50 [5]: 0.92 nM; Ki [7]: 11.3 nM; Ki [8]: 13.5 nM
COC(=O)[C@H]1[C@@H](c2ccc([125I])cc2)CC2CC[C@H]1N2C	–	Not Active	Not Active	–	–	–	–	–	–	–	–	–	–	Ki [9]: 11 nM
COC(=O)[C@H]1[C@@H](OC(=O)c2ccccc2)C[C@@H]2CC[C@H]1N2C [COCAINE]	Not Active	Not Active	–	Not Active	–	–	–	–	–	–	–	–	–	IC50 [10]: 200 nM; Ki [11]: 850 nM
CCCNc1nc(C#Cc2ccc(Cl)s2)nc2c1ncn2[C@@H]1O[C@H](C(=O)NC)[C@@H](O)[C@H]1O	–	–	–	–	84%	inactive	6.25 nM	>6 h	5000 to 10000 nM	> 10000 nM	> 10000 nM	> 10000 nM	> 10000 nM	Ki (Adenosine receptor A3 [15]): 597 nM; Ki [16]: 3100 nM; Ki [18]: 5000 to 10000 nM; EC50 [23]: > 1000 nM
CNC(=O)[C@H]1O[C@@H](n2cnc3c(NC)nc(C#Cc4ccc(Cl)s4)nc32)[C@H](O)[C@@H]1O	–	–	–	–	321%	inactive	–	>6 h	5000 to 10000 nM	> 10000 nM	> 10000 nM	> 10000 nM	> 10000 nM	–
CNc1nc(C#Cc2ccc(Cl)s2)nc2c1ncn2[C@H]1[C@H](O)[C@H](O)[C@]2(C(=O)OCCc3ccccc3)C[C@H]12	–	–	–	–	inactive	–	262 nM	–	–	–	–	–	–	inhibition [24]: 3%; Ki [25]: 5900 nM

Reference: ChEMBL document CHEMBL4007505 (J Med Chem, 2017)
